According to ChEMBL document CHEMBL1629663, “Postantibiotic effects of telavancin against 16 gram-positive organisms” (Antimicrob Agents Chemother, 2009):
Converted amounts (≈) assume the structure as drawn.

Legend:
[1] = test system: Staphylococcus aureus; experiment: Antimicrobial activity against heterogenous vancomycin-intermediate-, methicillin-resistant Staphylococcus aureus 618 assessed as time required to induce sub-MIC effect at 0.3 times MIC […] by plate counting method; format: functional
Outline: (§1)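 SME, viable plate count method: no prior drug exposure. About 5 × 10^6 CFU/ml in Mueller-Hinton broth at 35°C received 0.2, 0.3 or 0.4× MIC, alongside a drug-free tube. Counts were taken at the start, then every 2 h until McFarland no. 1 turbidity, as log10 CFU/ml against time. Two separate experiments, each with a new inoculum.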

[2] = test system: Staphylococcus aureus; experiment: Antimicrobial activity against vancomycin-susceptible-, methicillin-resistant Staphylococcus aureus 1306 assessed as time required to induce post antibiotic sub-MIC effect at 0.3 times MIC […] by plate counting method; format: functional
Outline: (§2)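 After 1 h preexposure to 10× MIC at 35°C and 1:1,000 dilution, cultures were split, and drug was re-added to final 0.2, 0.3 or 0.4× MIC, with a drug-free tube. Viable counts were taken every 2 h until McFarland 1 turbidity. Duration was derived from log10 CFU/ml versus time curves. Two experiments were run, each with a new inoculum.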

[3] = test system: Staphylococcus aureus; experiment: Antimicrobial activity against vancomycin-susceptible-, methicillin-resistant Staphylococcus aureus 1130 assessed as time required to induce sub-MIC effect at 0.4 times MIC exposed for 2 hrs by plate counting method; format: functional
Outline: (§3)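 Sub-MIC effect: cultures not preexposed to drug were diluted and handled as in the PA-SME procedure in Mueller-Hinton broth with final 0.2, 0.3 or 0.4× MIC, plus a drug-free control. Viable plate counts were taken every 2 h until McFarland 1 turbidity. Duration was derived from growth curves. Two experiments were run, each with a new inoculum.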

[4] = test system: Staphylococcus aureus; experiment: Antimicrobial activity against heterogenous vancomycin-intermediate-, methicillin-resistant Staphylococcus aureus 618 assessed as time required to induce post antibiotic sub-MIC effect at 0.2 times MIC pre-exposed to Telavancin […] by plate counting method; format: functional
Outline: (§4)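 PAE was first induced with 10× MIC for 1 h at 35°C (inoculum about 5 × 10^6 CFU/ml, Mueller-Hinton broth) and ended by 1:1,000 dilution. Cultures were then split and given 0.2, 0.3 or 0.4× MIC, with one tube left without drug. Viable counts were taken before exposure, after dilution, then every 2 h until McFarland no. 1 turbidity. Two separate experiments, each with a new inoculum.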

[5] = test system: Staphylococcus aureus; experiment: Antimicrobial activity against vancomycin-susceptible-, methicillin-resistant Staphylococcus aureus 1130 assessed as time required to induce post antibiotic sub-MIC effect at 0.3 times MIC […] by plate counting method; format: functional; outline: as §2
[6] = test system: Staphylococcus aureus; experiment: Antimicrobial activity against vancomycin-susceptible-, methicillin-resistant Staphylococcus aureus ATCC 33591 assessed as time required to induce post antibiotic sub-MIC effect at 0.4 times MIC […] by plate counting method; format: functional; outline: as §2
[7] = test system: Staphylococcus aureus; experiment: Antimicrobial activity against vancomycin-susceptible-, methicillin-resistant Staphylococcus aureus 1307 assessed as time required to induce post antibiotic sub-MIC effect at 0.3 times MIC […] by plate counting method; format: functional; outline: as §2
[8] = test system: Staphylococcus aureus; experiment: Antimicrobial activity against vancomycin-intermediate-, methicillin-resistant Staphylococcus aureus 1287 assessed as time required to induce sub-MIC effect at 0.3 times MIC […] by plate counting method; format: functional; outline: as §1
[9] = test system: Staphylococcus aureus; experiment: Antimicrobial activity against heterogenous vancomycin-intermediate-, methicillin-resistant Staphylococcus aureus 618 assessed as time required to induce sub-MIC effect at 0.2 times MIC exposed for 2 hrs by plate counting method; format: functional; outline: as §1
[10] = test system: Streptococcus agalactiae; experiment: Antimicrobial activity against Streptococcus agalactiae HMC 5 assessed as time required to induce post antibiotic sub-MIC effect at 0.3 times MIC […] by plate counting method; format: functional
Outline: (§5)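 Mueller-Hinton broth cultures of about 5 × 10^6 CFU/ml were pre-exposed to telavancin at 10× MIC for 1 h at 35°C, then diluted 1:1,000. Telavancin was re-added to final 0.2, 0.3 or 0.4× MIC, alongside a drug-free tube. Viable counts were taken before exposure, after dilution, then every 2 h until McFarland no. 1 turbidity. Duration comes from log10 CFU/ml-versus-time plots; two separate experiments with fresh inocula.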

[11] = test system: Enterococcus faecium; experiment: Antimicrobial activity against Enterococcus faecium HMC 588 assessed as time required to induce post antibiotic sub-MIC effect at 0.2 times MIC pre-exposed to Telavancin […] by plate counting method; format: functional; outline: as §5
[12] = test system: Staphylococcus aureus; experiment: Antimicrobial activity against vancomycin-susceptible-, methicillin-resistant Staphylococcus aureus ATCC 33591 assessed as time required to induce sub-MIC effect at 0.2 times MIC exposed for 2 hrs by plate counting method; format: functional; outline: as §3
[13] = test system: Staphylococcus aureus; experiment: Antimicrobial activity against vancomycin-resistant-, methicillin-resistant Staphylococcus aureus 510 assessed as time required to induce sub-MIC effect at 0.2 times MIC exposed for 2 hrs by plate counting method; format: functional; outline: as §3
[14] = test system: Staphylococcus aureus; experiment: Antimicrobial activity against heterogenous vancomycin-intermediate-, methicillin-resistant Staphylococcus aureus 873 assessed as time required to induce post antibiotic sub-MIC effect at 0.2 times MIC pre-exposed to Telavancin […] by plate counting method; format: functional; outline: as §4
[15] = test system: Staphylococcus aureus; experiment: Antimicrobial activity against vancomycin-susceptible-, methicillin-resistant Staphylococcus aureus 1130 by microdilution method; format: functional
[16] = test system: Streptococcus pyogenes; experiment: Antimicrobial activity against Streptococcus pyogenes HMC 414 by microdilution method; format: functional
[17] = test system: Staphylococcus aureus; experiment: Antimicrobial activity against vancomycin-intermediate-, methicillin-resistant Staphylococcus aureus 555 assessed as time required to induce sub-MIC effect at 0.2 times MIC […] by plate counting method; format: functional; outline: as §1
[18] = Elimination half life in healthy human at 5 mg/kg, iv; format: ADME, organism-based; parameters: dose 5 mg/kg, route intravenous; settings: in vivo, read-out: beta t1/2
[19] = test system: Staphylococcus aureus; experiment: Antimicrobial activity against heterogenous vancomycin-intermediate-, methicillin-resistant Staphylococcus aureus 618 assessed as time required to induce sub-MIC effect at 0.4 times MIC […] by plate counting method; format: functional; outline: as §1
[20] = test system: Staphylococcus aureus; experiment: Antimicrobial activity against vancomycin-susceptible-, methicillin-resistant Staphylococcus aureus 1130 assessed as time required to induce post antibiotic sub-MIC effect at 0.2 times MIC pre-exposed to Telavancin for […] by plate counting method; format: functional; outline: as §2
[21] = test system: Streptococcus agalactiae; experiment: Antimicrobial activity against Streptococcus agalactiae HMC 5 assessed as time required to induce sub-MIC effect at 0.4 times MIC exposed for 2 hrs by plate counting method; format: functional
Outline: (§6)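 Unexposed Mueller-Hinton broth cultures (about 5 × 10^6 CFU/ml, 35°C) were handled as in the PA-SME set but without the 10× MIC pre-exposure. They were diluted 1:1,000, then given telavancin at final 0.2, 0.3 or 0.4× MIC, with a drug-free control. Viable counts were taken every 2 h until McFarland no. 1 turbidity. Effect duration comes from log10 CFU/ml-time plots; two separate experiments with new inocula.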

[22] = test system: Staphylococcus aureus; experiment: Antimicrobial activity against vancomycin-susceptible-, methicillin-resistant Staphylococcus aureus 1130 assessed as time required to induce sub-MIC effect at 0.2 times MIC exposed for 2 hrs by plate counting method; format: functional; outline: as §3
[23] = test system: Staphylococcus aureus; experiment: Antimicrobial activity against vancomycin-resistant-, methicillin-resistant Staphylococcus aureus 510 assessed as time required to induce post antibiotic sub-MIC effect at 0.2 times MIC pre-exposed to Telavancin for 1 hr by plate counting method
[24] = test system: Enterococcus faecalis; experiment: Antimicrobial activity against Enterococcus faecalis ATCC 29212 assessed as time required to induce sub-MIC effect at 0.4 times MIC exposed for 2 hrs by plate counting method; format: functional; outline: as §6

## CCCCCCCCCCNCCN[C@@]1(C)C[C@H](O[C@H]2[C@H](Oc3c4cc5cc3Oc3ccc(cc3Cl)[C@@H](O)[C@@H](NC(=O)[C@@H](CC(C)C)NC)C(=O)N[C@@H](CC(N)=O)C(=O)N[C@H]5C(=O)N[C@H]3C(=O)N[C@H](C(=O)N[C@H](C(=O)O)c5cc(O)c(CNCP(=O)(O)O)c(O)c5-c5cc3ccc5O)[C@H](O)c3ccc(c(Cl)c3)O4)O[C@H](CO)[C@@H](O)[C@@H]2O)O[C@@H](C)[C@H]1O [TELAVANCIN]
[1]
  PAE: 1.5 h
[2]
  PAE: 5.4 h
[3]
  PAE: 6.5 h
[4]
  PAE: 5.7 h
[5]
  PAE: 10 h
[6]
  PAE: > 10 h
[7]
  PAE: > 10.5 h
[8]
  PAE: 0.4 h
[9]
  PAE: 0.3 h
[10]
  PAE: 4.7 h
[11]
  PAE: 1.9 h
[12]
  PAE: 0.3 h
[13]
  PAE: 1.9 h
[14]
  PAE: 3.6 h
[15]
  MIC: 0.12 µg/mL (≈ 0.0684 µM)
[16]
  MIC: 0.06 µg/mL (≈ 0.0342 µM)
[17]
  PAE: 0.3 h
[18]
  half-life: > 7 h
[19]
  PAE: 2.3 h
[20]
  PAE: 5.4 h
[21]
  PAE: > 10.7 h
[22]
  PAE: 0 h
[23]
  PAE: 5.6 h
[24]
  PAE: 3.6 h
